Where a chain is given by its changes, count along the chain named. In names and notes the source's numbering stands. Entries after “also recorded” stand apart in the source; their conditions may differ.
Legend:
pre-60S particles [1] = test: association with pre-60S particles; type: cell-based, Saccharomyces cerevisiae; settings: for association with pre-60S particles: 10–50% sucrose gradient, anti-ProtA Western blot
Procedure, shortened: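 Wild-type yeast expressed plasmid-borne NSA2-FTpA or nsa2 Y90A-FTpA. Cells were treated with cycloheximide for 15 min and lysed with glass beads. Whole-cell lysates were fractionated on 10–50% sucrose gradients (16 h, 27,000 rpm, 0.4 ml fractions), and fractions were probed by Western blot with anti-ProtA to detect tagged Nsa2.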

Nsa2 = test: in vitro binding assay of Rsa4 mutants with MBP-Nsa2; design: species or system Saccharomyces cerevisiae; settings: immobilized MBP-Nsa2, HIS-TEV-Rsa4 mutant in E. coli lysate; SDS-PAGE
Procedure, shortened: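 Bait and prey were expressed in E. coli by IPTG induction for 3 h. MBP-Nsa2 was prepurified on SP Sepharose and bound to amylose resin; HIS-TEV-Rsa4 variants were Ni-NTA-purified. Beads were incubated 45 min with a 5× excess of Rsa4 mixed with MBP-depleted E. coli lysate as competitor. Beads were washed in 20 mM Hepes pH 7.5, 200 mM NaCl, 1 mM DTT and eluted in SDS sample buffer (10 min, 65°C). Eluates were run on 4–12% SDS-PAGE with Coomassie staining.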

[2] = test system: Rsa4 shuffle strain (rsa4Δ); test: complementation of rsa4Δ; type: cell-based, Saccharomyces cerevisiae; settings: SDC+FOA, 30°C, 2 d
wild-type yeast growth = test: dominant-negative phenotype upon GAL overexpression in wild-type yeast; type: cell-based, Saccharomyces cerevisiae; settings: GAL promoter, galactose medium, 30°C, 2 or 3 d
pre-60S particles [3] = test: affinity purification of Rpl5-FTpA constructs; type: cell-based, Saccharomyces cerevisiae; settings: Flag-TEV-ProtA bait
Procedure, shortened: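 Rpl5 variants tagged with Flag-TEV-ProtA were purified from a 2-liter yeast culture pellet. Steps: IgG-Sepharose 90 min, TEV elution 120 min, FLAG beads 45 min, FLAG-peptide elution. Eluates were run alongside pre-60S particles purified via Nsa2-FTpA and FTpA-Rsa4, then analysed by SDS-PAGE and Western blot.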

HIS6-Rsa4 WD40 domain = molecular target: T1, HIS6-Rsa4 WD40 domain (S. cerevisiae, UniProt P25382 112-515); test: pull-down
T1 sequence: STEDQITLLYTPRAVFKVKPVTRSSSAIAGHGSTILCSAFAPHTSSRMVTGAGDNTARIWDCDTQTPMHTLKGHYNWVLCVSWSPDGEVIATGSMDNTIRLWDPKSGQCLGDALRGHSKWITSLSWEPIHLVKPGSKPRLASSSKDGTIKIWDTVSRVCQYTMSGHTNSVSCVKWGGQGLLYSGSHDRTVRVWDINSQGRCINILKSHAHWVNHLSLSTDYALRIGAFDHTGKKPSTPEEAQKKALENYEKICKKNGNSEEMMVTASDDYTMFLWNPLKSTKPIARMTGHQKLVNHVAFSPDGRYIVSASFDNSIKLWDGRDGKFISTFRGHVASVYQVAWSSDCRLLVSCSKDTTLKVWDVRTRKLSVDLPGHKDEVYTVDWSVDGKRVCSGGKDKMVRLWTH

[4] = molecular target: T2, Rsa4 β-propeller (Rsa4Δ136) (S. cerevisiae, UniProt P25382 137-515); test: ITC
T2 sequence: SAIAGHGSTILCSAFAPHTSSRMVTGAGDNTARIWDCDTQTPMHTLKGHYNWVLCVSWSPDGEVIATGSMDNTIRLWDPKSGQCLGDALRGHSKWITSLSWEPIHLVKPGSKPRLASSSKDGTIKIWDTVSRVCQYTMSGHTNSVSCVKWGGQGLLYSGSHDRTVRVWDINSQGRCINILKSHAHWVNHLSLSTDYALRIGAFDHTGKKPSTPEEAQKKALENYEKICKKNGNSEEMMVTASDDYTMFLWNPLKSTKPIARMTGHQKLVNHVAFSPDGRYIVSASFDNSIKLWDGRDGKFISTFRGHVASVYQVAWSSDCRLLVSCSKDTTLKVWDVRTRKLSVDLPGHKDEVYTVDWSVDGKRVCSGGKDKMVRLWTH

[5] = molecular target: T3, HIS6-TEV-Rsa4 full-length (S. cerevisiae, UniProt P25382 1-515); test: pull-down
T3 sequence: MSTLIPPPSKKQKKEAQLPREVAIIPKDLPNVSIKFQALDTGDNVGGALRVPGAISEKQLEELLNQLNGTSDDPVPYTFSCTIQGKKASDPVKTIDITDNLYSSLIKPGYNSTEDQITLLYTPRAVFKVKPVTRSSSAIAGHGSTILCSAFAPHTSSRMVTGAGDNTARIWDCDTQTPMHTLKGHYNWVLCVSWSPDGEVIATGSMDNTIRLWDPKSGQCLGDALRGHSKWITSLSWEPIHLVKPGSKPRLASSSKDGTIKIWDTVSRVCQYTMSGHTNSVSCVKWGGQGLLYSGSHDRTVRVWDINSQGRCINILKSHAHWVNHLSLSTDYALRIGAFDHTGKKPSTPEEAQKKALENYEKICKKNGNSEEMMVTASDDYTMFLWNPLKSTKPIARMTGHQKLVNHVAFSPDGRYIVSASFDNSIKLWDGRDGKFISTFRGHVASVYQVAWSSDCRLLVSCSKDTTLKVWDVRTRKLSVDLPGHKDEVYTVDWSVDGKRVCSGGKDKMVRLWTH

[6] = test system: Nsa2 shuffle strain (nsa2Δ); test: complementation of nsa2Δ; type: cell-based, Saccharomyces cerevisiae; settings: SDC+FOA, 30°C, 2 or 3 d
[7] = test system: 60S subunit production / pre-60S composition; test: pulse-chase labeling with affinity purification of Rpl25; type: cell-based, Saccharomyces cerevisiae
Procedure, shortened: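 Strain DS1-2b carried an amber-suppressor tRNA/synthetase plasmid and a GAL plasmid co-expressing 2×HA-TAG-Rpl25-FTpA with wild-type or Y90A Nsa2. After 60 min galactose induction, O-methyl-tyrosine was added as a 7 min pulse, followed by a 20 min chase with tetracycline and glucose. Rpl25 was TAP-purified, run on SDS-PAGE with Coomassie staining, and bands were identified by mass spectrometry.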

[8] = test system: 60S subunit formation and nuclear export; test: 60S biogenesis/export upon overexpression; type: cell-based, Saccharomyces cerevisiae; settings: galactose-containing medium, 6 h (nsa2) or 8 h (rsa4)
Procedure, shortened: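 Wild-type yeast carried plasmids for the 60S reporter Rpl25-EGFP and mRFP-Nop1, plus 2μ GAL-driven NSA2 alleles. Cells were shifted to galactose medium for 6 h (Nsa2), washed in water and imaged at room temperature (100× oil objective, EGFP/Cy3 filters). For profiles, cells were treated with cycloheximide for 15 min, lysed with glass beads and run on 10–50% sucrose gradients (16 h, 27,000 rpm), recorded at 254 nm.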

[9] = test system: 25S rRNA helices H89, H90, H42; test: UV cross-linking and analysis of cDNA; type: binding, Saccharomyces cerevisiae; settings: in vivo UV cross-linking, % of hits
Procedure, shortened: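 Yeast culture was UV-irradiated to cross-link protein to RNA, then lysed with zirconia beads. Nsa2-His-TEV-ProtA was bound to IgG-Sepharose and eluted with TEV. The eluate was RNase-treated and denatured, and Nsa2 was repurified on Ni-NTA under denaturing conditions. Cross-linked RNA was ligated to 3′ and 5′ DNA linkers and sequenced; hits were mapped to rRNA helices.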

B1: Rsa4 Y448E (protein)
chain: T3 sequence with Y448E
association with pre-60S particles (pre-60S particles [1]): partly impaired in association with pre-60S particles | binding to Nsa2 (Nsa2): impaired binding to Nsa2 in vitro | growth / viability (complementation) [2]: blocked cell growth in vivo | dominant-negative phenotype upon overexpression (wild-type yeast growth): less pronounced dominant-negative phenotype

B2: wild-type Rpl5: ribosomal protein Rpl5 (uL18), wild type (protein)
chain: MAFQKDAKSSAYSSRFQTPFRRRREGKTDYYQRKRLVTQHKAKYNTPKYRLVVRFTNKDIICQIISSTITGDVVLAAAYSHELPRYGITHGLTNWAAAYATGLLIARRTLQKLGLDETYKGVEEVEGEYELTEAVEDGPRPFKVFLDIGLQRTTTGARVFGALKGASDGGLYVPHSENRFPGWDFETEEIDPELLRSYIFGGHVSQYMEELADDDEERFSELFKGYLADDIDADSLEDIYTSAHEAIRADPAFKPTEKKFTKEQYAAESKKYRQTKLSKEERAARVAAKIAALAGQQ
co-purified particles / Syo1 (pre-60S particles [3]): only recovered mature 60S subunits, plus Syo1

B3: MBP-Nsa2 84–96 aa (domain or fragment)
chain: GDALPTYLLDREQ
binding result (HIS6-Rsa4 WD40 domain): binds

B4: Nsa2 peptide (85–95 aa, DALPTYLLDRE) (peptide)
peptide: DALPTYLLDRE
binding result [4]: binds

B5: MBP-Nsa2 (natural protein)
chain: MPQNDYIERHIKQHGKRLDHEERKRKREARESHKISERAQKLTGWKGKQFAKKRYAEKVSMRKKIKAHEQSKVKGSSKPLDTDGDALPTYLLDREQNNTAKAISSSIKQKRLEKADKFSVPLPKVRGISEEEMFKVIKTGKSRSKSWKRMITKHTFVGEGFTRRPVKMERIIRPSALRQKKANVTHPELGVTVFLPILAVKKNPQSPMYTQLGVLTKGTIIEVNVSELGMVTAGGKVVWGKYAQVTNEPDRDGCVNAVLLV
binding result [5]: binds

B6: nsa2 Y90A: Nsa2 with tyrosine 90 mutated to alanine (protein)
chain: B5 chain with Y90A
modifications: left off: MBP, N-terminal, kept
growth / viability (complementation) [6]: nonviable | association with pre-60S particles (pre-60S particles [1]): still associated with pre-60S particles; also recorded: efficiently assembled into preribosomes | replacement of endogenous Nsa2 in preribosomes (pre-60S particles [1]; upon overexpression): replacement of endogenous Nsa2 within the preribosomes | 60S production in pulse-chase ([7]; 60-min galactose induction, 7 min Ome-Tyr pulse, 20 min chase): arrests 60S biogenesis | enrichment of methyl-transferases Spb1 and Nop2 ([7]; arrested preribosomal intermediate, HA-Rpl25-Flag-ProtA purification): strongly enriched | effect of overexpression on 60S biogenesis / export [8]: defect in 60S subunit export | effect of overexpression on 60S biogenesis / export ([8]; listed as Nsa2 Y90A): specific block in nuclear export and formation of 60S subunits | dominant-negative phenotype upon overexpression (wild-type yeast growth): dominant lethal | dominant-negative phenotype upon overexpression (wild-type yeast growth; listed as Nsa2 Y90A): strong dominant-lethal phenotype

B7: Nsa2-His6-TEV-ProtA: Nsa2 tagged with His6-TEV-ProtA used for CRAC (protein, UniProt P40078 1-261, looked up)
Ribosome biogenesis protein …: B5 chain
modifications: His6-TEV-ProtA tag
CRAC hits on H42 ([9]; rRNA helix H42): 15% | CRAC hits on H89 ([9]; rRNA helix H89): 60% | CRAC hits on H90 ([9]; rRNA helix H90): 25%

B8: nsa2 Y90F: Nsa2 with tyrosine 90 mutated to phenylalanine (protein)
chain: B5 chain with Y90F
modifications: left off: MBP, N-terminal, kept
growth / viability (complementation) [6]: normal growth

B9: MBP-Nsa2 Y90F (natural protein)
chain: B5 chain with Y90F
binding result [5]: binds

Reference: article PMC4242840 (The Journal of Cell Biology, 2014)
